Source: PMC8068522 (European journal of nuclear medicine and molecular imaging, 2019)

Assays:
PSMA(+) PC3 PIP cells [1] = assay: cell uptake and internalization; format: cell-based, human; details: initially; per 1 million cells
In short: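 HPLC-purified 177Lu radioligands were incubated with PSMA(+) PC3 PIP cells for 1 h up to 24 h. Total cell-surface uptake and internalized fraction were expressed as percentage incubated dose per 1 million cells, mean ± SD, n = 3. Specificity was checked by blocking with excess (~10 μM) of a known PSMA inhibitor.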

PSMA(+) PC3 PIP tumor = assay: tissue biodistribution, PSMA; format: in vivo, mouse; details: 24 h
PSMA(+) PC3 PIP cells [2] = assay: clonogenic survival assay; format: cell-based, human; details: 48 h of incubation, colony formation
In short: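 PSMA(+) PC3 PIP and PSMA(−) PC3 flu cells were exposed to HPLC-purified 177Lu radioligands for 48 h at 37 °C, then scored for colony formation (mean ± SD, n = 3). D0 was the activity concentration (kBq/mL) giving 37% survival.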

[3] = system: PSMA(+) PC3 PIP flank tumor model; assay: PSMA-targeted radionuclide therapy in flank tumor model; format: in vivo, male NOD/SCID mice; details: single 111 MBq i.v.
[4] = acute radiotoxicity after 8 weeks; format: in vivo, male NOD/SCID mice; details: 8 weeks post-treatment, 111 MBq
In short: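 Tumour-bearing male NOD/SCID mice (PSMA(+) PC3 PIP flank, ~60–85 mm3, 14–18 days post-inoculation) got one 111 MBq tail-vein dose of 177Lu radioligand or saline. At 8 weeks, n = 3 per group underwent complete blood analysis (haemoglobin, white cells, neutrophils, platelets) and necropsy with H&E anatomic pathology at a phenotyping core.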

For O=C([O-])CN1CCN(CC(=O)[O-])CCN(CC(=O)NCC2CCC(C(=O)N[C@@H](Cc3ccc4ccccc4c3)C(=O)NCCCC[C@H](NC(=O)N[C@@H](CCC(=O)O)C(=O)O)C(=O)O)CC2)CCN(CC(=O)[O-])CC1.[177Lu+3] (some centres unmarked) [177Lu-PSMA-617], the “cell uptake within PSMA(+) PC3 PIP cells” value (PSMA(+) PC3 PIP cells [1]) was ~ 40 % of the incubated dose, the kidney uptake (PSMA(+) PC3 PIP tumor) was less than 0.5 ID/g and the “D0 (37% survival)” value (PSMA(+) PC3 PIP cells [2]) was 24–32 kBq/mL. The median survival [3] was 130 days, the “mice reaching a relative tumor volume > 4 times the initial volume” value [3] was “only one mouse” and the parotid glands pathology [4] was “mild changes”. The platelets [4] was “significantly lower platelets than those in the other treatment groups” and the testes pathology [4] was “most severe degenerative changes and loss of seminiferous epithelium”.
